Screens as filed in PubChem.
Most compounds without a hit are left out; they make up all but 2.9% or so of the library.
Ecoli rRNA inh: selective bacterial rRNA inhibition in E. coli; hit rate 1.6% among 350,000; AID 720706; GFP signal change (wild-type ribosome), % (no concentration beside the values); E. coli WT GFP vs humanized-ribosome RFP mutants, fluorescence, 24 h; active compounds read low; DMSO median 0, no signal -100;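 active means significant combined selectivity score with lowered wild-type GFP, culture density cut under 30%, mutant RFP and density less affected; inactive means any of these conditions unmet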
PGC1a acetyl inh: PGC1a acetylation modulation, inhibitor mode. U2OS PGC1a acetylation, AlphaScreen anti-acetyl-lysine; with virally co-expressed GCN5 acetyltransferase. inhibition, % at 15.6 µM. hit rate 0.17% among 350,000. AID 651687;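 active means every replicate shows inhibition of at least 40%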;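 further: 0% = neutral control wells and 100% = positive control wells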
PglD inh: blocks C. jejuni PglD acetyltransferase activity; inhibition, % at 12.5 µM; purified PglD enzyme, DTNB colorimetric CoA detection; hit rate 0.098% among 360,000; in the data active means inhibition above about 16%, passing the limit was not always enough
Cneo AK release: Cryptococcus neoformans lysis via adenylate kinase release; C. neoformans lysis, adenylate kinase release luminescence, 4 h; normalised: neutral wells 0, clomiphene wells 100; hit rate 0.2% among 360,000; lysis activity, % at 15 µM;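 active means mean lysis activity across replicates of at least 80%, whatever share of replicates individually reach that level; inactive means mean lysis activity below 80%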
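Assay system: C. neoformans cells. Amount: yeast cell density of 5 × 10^6 cells/mL. Technique: AK luminescence. Buffer or medium: YPD. Times: static 4 h at 37 °C with compound, 1 h detection. Dosing: single-point compound dose. Read-out: lysis from increased AK signal.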
FGF22 binding: shifts melting point of recombinant human FGF22; recombinant FGF22 thermal shift, SYPRO orange fluorescence; percent of sucrose octasulfate shift, DMSO zero; hit rate 1.5% among 340,000; Q9HCT0; activity (Tm shift, normalised), % at 9.99 µM; AID 651658;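 active means mean Tm shift, scaled 0 neutral to 100 positive control, at about 1.3% or above, every replicate too, limit read from the data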
Target sequence (Q9HCT0 whole entry, looked up): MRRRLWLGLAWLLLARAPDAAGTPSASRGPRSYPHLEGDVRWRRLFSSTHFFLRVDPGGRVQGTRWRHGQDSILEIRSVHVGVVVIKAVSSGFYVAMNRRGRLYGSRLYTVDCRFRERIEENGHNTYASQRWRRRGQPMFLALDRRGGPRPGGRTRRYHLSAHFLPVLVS
Vif inh: blocks HIV Vif function; HEK293T cells, Vif self-association by quenched fluorescence, imaging, 24 h; inhibition, % at 7.49 µM; hit rate 0.35% among 340,000; in the data active means inhibition above about 50%, passing the limit was not always enough
The depositor's hits bear a star; nt = not tested or not shown.

SMILES | Ecoli rRNA inh | PGC1a acetyl inh | PglD inh | Cneo AK release | FGF22 binding | Vif inh
CO[C@@H]1CN(C)C(=O)c2cc(NC(=O)Nc3ccccc3Cl)ccc2OC[C@H](C)NC[C@@H]1C | -2 | 4 | -4 | 2 | 0 | nt
C[C@@H]1CCCCO[C@H](CN(C)Cc2ccc(C(F)(F)F)cc2)[C@H](C)CN([C@H](C)CO)C(=O)c2cc(NS(C)(=O)=O)ccc2O1 | -3 | 0 | -1 | 4 | 0 | nt
Cn1c(SCc2cccc(Br)c2)nc2ccccc2c1=O | -4 | nt | 1 | 3 | 0 | -5
COc1cccc(OCCSc2nc3ccccc3c(=O)[nH]2)c1 | 3 | 3 | nt | nt | 43* | 3
COCC#Cc1ccc([C@@H]2[C@@H](CO)N3C(=O)CN(C(=O)C4CCOCC4)C[C@H]23)cc1 | 3 | 2 | nt | nt | nt | nt
CS(=O)(=O)c1ccc(Cl)c(NC(=O)CSc2nnc3n2CCCCC3)c1 | -6 | 0 | 5 | -2 | 44* | 1
CC(C)C(=O)Nc1ccc2c(c1)C(=O)N(C)[C@@H]1CC[C@@H](CC(=O)NC3CCCC3)O[C@@H]1CO2 | 3 | 2 | nt | nt | nt | nt
C/C(=C\c1ccccc1)CN1CCN(Cc2ccc(C)o2)C(CCO)C1 (stereo not drawn) | 11 | nt | -3 | -1 | 44* | -5
Cc1ccccc1NS(=O)(=O)c1cccc2nonc12 | 3 | 8 | -1 | 3 | 0 | -1
CC(C)NC(=O)Nc1ccc2c(c1)CC(=O)N([C@H](C)CO)C[C@H](C)[C@H](CN(C)S(=O)(=O)c1ccc(Cl)cc1)O2 | -3 | 4 | 0 | 89* | 0 | nt
Cc1noc(C)c1CSCC(=O)N(C)CC(=O)Nc1ccc(Cl)c(C(F)(F)F)c1 | -2 | -1 | 2 | 0 | 1.9* | -1
Cn1c(SCc2ccccc2)nc(N)c(N=O)c1=O | -20* | -10 | 9 | 0 | 0 | 3
CCOC(=O)C1CCCN(C(=O)c2csc(-c3ccc4c(c3)CCO4)n2)C1 (stereo not drawn) | -41* | nt | 3 | -1 | 0 | 4
O=C([C@H]1[C@H](CO)[C@H]2Cn3c(ccc(-c4ccncc4)c3=O)[C@H]2N1CCC(F)(F)F)N1CCCCC1 | 1 | 0 | 1 | -4 | 0 | nt
CC(=O)c1ccc(NC(=O)Nc2ccc(S(=O)(=O)N3CCCC3)cc2)cc1 | -28* | nt | -1 | 0 | 0 | 1
COc1ccc(S(=O)(=O)N(C)C[C@@H]2OCc3cn(nn3)CCCC(=O)N([C@H](C)CO)C[C@@H]2C)cc1 | 0 | 1 | nt | nt | nt | nt
Cc1ccc(CSc2ncnc3ccccc23)cc1 | -33* | -11 | 7 | -1 | 0 | -5
O=C(C[C@H]1C[C@H]2c3cc(NC(=O)c4ccc5c(c4)OCO5)ccc3O[C@H]2[C@H](CO)O1)NC1CCCC1 | -2 | -7 | -2 | 1 | 0 | nt
C/C=C/c1ccc([C@@H]2[C@H](CO)N(C(C)=O)C23CN(C(=O)NC2CCCC2)C3)cc1 | 0 | nt | nt | nt | nt | nt
Cc1ccc(C2NC(=O)c3[nH]nc(-c4ccccc4)c32)cc1 (stereo not drawn) | -19* | nt | nt | nt | 0 | nt
COCCNC(=O)C[C@@H]1C[C@@H]2c3cc(NC(=O)CN(C)C)ccc3O[C@@H]2[C@@H](CO)O1 | 1 | 0 | 2 | 46 | -1 | nt
S=c1nc(-c2ccccc2Cl)n(Cc2cccnc2)c2c1CCCC2 | -26* | 5 | nt | nt | 0 | -4
O=C(c1ccco1)N(CCO)Cc1cc2cc3c(cc2[nH]c1=O)OCO3 | 15 | 5 | -6 | 1 | 43* | -3
COc1ccc(CN(C)C[C@@H]2OCCCC[C@@H](C)Oc3ccc(NS(=O)(=O)c4c(C)noc4C)cc3C(=O)N([C@@H](C)CO)C[C@@H]2C)cc1 | 2 | 2 | nt | nt | 0 | nt
O=C(NCC1CCCCC1)[C@@H]1[C@@H](CO)[C@@H]2Cn3c(cccc3=O)[C@H]1N2C(=O)c1cccnc1 | 1 | nt | -1 | -1 | nt | nt
SMILES | Ecoli rRNA inh | PGC1a acetyl inh | PglD inh | Cneo AK release | FGF22 binding | Vif inh
CCCCC(=O)Nc1ccc(C(=O)NCCc2ccccc2)cc1 | nt | -7 | -1 | 10 | nt | -4
CCOC(=O)c1ccoc1CN1CCN(S(=O)(=O)c2ccc(C)c(C)c2)CC1 | -20* | 4 | -3 | -1 | 0 | -5
C[C@H]1CN([C@@H](C)CO)C(=O)c2cc(-c3ccncc3)cnc2O[C@@H]1CN(C)Cc1ccc(Oc2ccccc2)cc1 | -11 | -6 | 0 | 3 | 1 | nt
CCCC(=O)Nc1ccc2c(c1)OC[C@@H](C)N(C(=O)CC)C[C@@H](C)[C@H](OC)CN(C)C2=O | -2 | 0 | -1 | -1 | 0 | nt
Cc1noc(C)c1NC(=O)Nc1cccc2c1O[C@H](CN(C)CC1CCCCC1)[C@H](C)CN([C@H](C)CO)C2=O | 0 | -2 | 18* | 55 | 0 | nt
O=C(NC1CCC1)[C@@H]1[C@@H](CO)[C@@H]2Cn3c(ccc(-c4ccc(F)cc4)c3=O)[C@H]1N2 | 1 | nt | 0 | -3 | 0 | nt
S=C(NCCCN1CCOCC1)N1CCN(c2nc(-c3ccccc3)cs2)CC1 | -22* | nt | 0 | -1 | 42 | -11
CCC(Sc1nc(C)cc(C)n1)C(=O)Nc1cc(C)on1 (stereo not drawn) | 6 | 4 | nt | nt | 44* | 1
CC(C)N1C(=O)CCC1C(=O)N1CCCc2ccccc21 (stereo not drawn) | nt | -23 | 25* | 3 | nt | -1
O=C(Nc1ccc2c(c1)[C@H]1C[C@H](CC(=O)N3CCCCC3)O[C@H](CO)[C@H]1O2)C1CCC1 | 1 | -1 | 3 | -1 | 0 | nt
CC(=O)Nc1cccc2c1O[C@@H](CN(C)C(=O)OC(C)(C)C)[C@@H](C)CN(C)C2=O | -1 | nt | nt | nt | nt | nt
NNc1nc2c(-c3ccc(F)cc3)nnn2c2ccccc12 | -17* | 2 | -2 | 0 | 0 | -5
COc1ccc(CC(=O)OCC(=O)Nc2ccc3c(c2)OCO3)cc1 | 2 | -2 | nt | nt | 43* | -2
O=C(Cc1ccccn1)N[C@H]1C=C[C@@H](CC(=O)N2CCCCC2)O[C@H]1CO | 2 | -3 | 0 | 0 | 0 | nt
Cc1ccc(NC(=O)c2cc(S(=O)(=O)N3CCCCC3)ccc2N2CCOCC2)cc1S(=O)(=O)N(C)C | nt | 4 | -1 | 0 | 0 | 52*
CN(c1ccc(C(=O)Nc2cccc(O)c2)cc1)S(=O)(=O)c1ccccc1 | -27 | -5 | -1 | -1 | 1 | 6
COC(=O)Nc1ccc(SCC(=O)c2ccccc2)cc1 | -25* | 4 | nt | nt | 0 | -1
CCOc1ccc2nc(NS(=O)(=O)Cc3ccccc3)sc2c1 | nt | 2 | 2 | 0 | nt | 106*
CCS(=O)(=O)N1CCCCN2[C@H](CO)[C@@H](c3ccc(-c4ccc(C#N)cc4)cc3)[C@@H]2C1 | -4 | -11 | -3 | 88* | 0 | nt
COc1ccc(/C=N/NC(=O)c2cccnc2)cc1 | 6 | nt | 4 | 2 | 0 | nt
